Laboratory results reported in ChEMBL document CHEMBL3120154, “2-[N-Alkyl(R-phenyl)-aminomethyl]-3-phenyl-7-trifluoromethylquinoxalines as anticancer agents inhibitors of folate enzymes” (Eur J Med Chem, 2014).

Assays:
Format in all cases: functional
HOP-92 [1] = experiment: Cytotoxicity against human HOP92 cells at 10^-6 M after 48 hrs by SRB assay; details: HOP-92, 48 h, read-out: GI
Summary of the method: (§1)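 Run by NCI on its 60-line human tumor cell panel, after a three-cell-line prescreen. Cells were exposed to drug for 48 h over a 5-log range: 100, 10, 1, 0.1 and 0.01 micromolar. Growth was estimated by sulforhodamine B (SRB) protein staining. Percent growth inhibition (I%) was recorded at each concentration relative to untreated control cells.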

Malme-3M = experiment: Cytotoxicity against human MALME-3M cells at 10^-4 M after 48 hrs by SRB assay; details: read-out: GI
Summary of the method: (§2)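 Run in the NCI 60-cell-line screen after a three-line prescreen. Cells got a 48 h drug exposure; viability/growth was estimated with the sulforhodamine B protein assay. Growth inhibition (I%) was recorded at 100, 10, 1, 0.1 and 0.01 micromolar. Percent growth is relative to untreated control cells, and negative values indicate cell kill.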

LOX IMVI = experiment: Cytotoxicity against human LOXIMVI cells at 10^-4 M after 48 hrs by SRB assay; details: read-out: GI; summary of the method: as §2
SNB-19 = experiment: Cytotoxicity against human SNB19 cells at 10^-4 M after 48 hrs by SRB assay; details: SNB-19, 48 h, read-out: GI
Summary of the method: (§3)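 Second-stage screen in the 60-cell-line human tumor panel at NCI, over a 5-log range (100, 10, 1, 0.1, 0.01 micromolar). Cells were exposed to drug for 48 h and growth was estimated with a sulforhodamine B protein stain. The value is percent growth inhibition at each concentration.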

SF-539 = experiment: Cytotoxicity against human SF539 cells at 10^-4 M after 48 hrs by SRB assay; details: SF-539, 48 h, read-out: GI; summary of the method: as §3
SF-295 = experiment: Cytotoxicity against human SF295 cells at 10^-4 M after 48 hrs by SRB assay; details: SF-295, 48 h, read-out: GI; summary of the method: as §3
KM12 = experiment: Cytotoxicity against human KM12 cells at 10^-4 M after 48 hrs by SRB assay; details: KM12, 48 h, read-out: GI; summary of the method: as §2
HCT-15 = experiment: Cytotoxicity against human HCT15 cells at 10^-4 M after 48 hrs by SRB assay; details: HCT-15, 48 h, read-out: GI; summary of the method: as §1
HT-29 = experiment: Cytotoxicity against human HT-29 cells at 10^-4 M after 48 hrs by SRB assay; details: HT-29, 48 h, read-out: GI; summary of the method: as §1
COLO 205 = experiment: Cytotoxicity against human COLO205 cells at 10^-4 M after 48 hrs by SRB assay; details: COLO 205, 48 h, read-out: GI; summary of the method: as §1
NCI-H23 = experiment: Cytotoxicity against human NCI-H23 cells at 10^-4 M after 48 hrs by SRB assay; details: NCI-H23, 48 h, read-out: GI; summary of the method: as §2
HOP-92 [2] = experiment: Cytotoxicity against human HOP92 cells at 10^-4 M after 48 hrs by SRB assay; details: HOP-92, 48 h, read-out: GI; summary of the method: as §1
NCI-H226 = experiment: Cytotoxicity against human NCI-H226 cells at 10^-4 M after 48 hrs by SRB assay; details: NCI-H226, 48 h, read-out: GI; summary of the method: as §2
HOP-62 = experiment: Cytotoxicity against human HOP62 cells at 10^-4 M after 48 hrs by SRB assay; details: HOP-62, 48 h, read-out: GI; summary of the method: as §1
[3] = Cytotoxicity against human EKVX cells at 10^-4 M after 48 hrs by SRB assay; details: read-out: GI; summary of the method: as §1
CCRF-CEM = experiment: Cytotoxicity against human CCRF-CEM cells at 10^-4 M after 48 hrs by SRB assay; details: read-out: GI; summary of the method: as §1
SF-268 = experiment: Cytotoxicity against human SF268 cells assessed as cell growth at 10^-4 M after 48 hrs by alamar blue assay relative to untreated control; details: SF-268, 48 h, read-out: Activity
Summary of the method: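 Three-cell-line prescreen at NCI. Each line was seeded and pre-incubated, then given a single concentration (10^-4 or 10^-5 M) and incubated for 48 h. The end-point was alamar blue. The value is percent growth of treated cells versus untreated control cells, with negative numbers indicating cell kill.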

T47D = experiment: Cytotoxicity against human T47D cells at 10^-4 M after 48 hrs by SRB assay; details: read-out: GI; summary of the method: as §3
BT-549 = experiment: Cytotoxicity against human BT549 cells at 10^-4 M after 48 hrs by SRB assay; details: BT-549, 48 h, read-out: GI; summary of the method: as §1
MDA-MB-435 = experiment: Cytotoxicity against human MDA-MB-435 cells at 10^-4 M after 48 hrs by SRB assay; details: MDA-MB-435, 48 h, read-out: GI; summary of the method: as §2
MDA-MB-231 = experiment: Cytotoxicity against human MDA-MB-231 cells at 10^-4 M after 48 hrs by SRB assay; details: MDA-MB-231, 48 h, read-out: GI; summary of the method: as §2
MCF7 [4] = experiment: Cytotoxicity against human MCF7 cells at 10^-4 M after 48 hrs by SRB assay; details: MCF7, 48 h, read-out: GI; summary of the method: as §2
DU-145 = experiment: Cytotoxicity against human DU145 cells at 10^-4 M after 48 hrs by SRB assay; details: DU-145, 48 h, read-out: GI; summary of the method: as §1
PC-3 = experiment: Cytotoxicity against human PC3 cells at 10^-4 M after 48 hrs by SRB assay; details: PC-3, 48 h, read-out: GI; summary of the method: as §3
SN12C = experiment: Cytotoxicity against human SN12C cells at 10^-4 M after 48 hrs by SRB assay; details: read-out: GI; summary of the method: as §3
CAKI-1 = experiment: Cytotoxicity against human Caki1 cells at 10^-4 M after 48 hrs by SRB assay; details: CAKI-1, 48 h, read-out: GI; summary of the method: as §1
[5] = Cytotoxicity against human OVCAR5 cells at 10^-4 M after 48 hrs by SRB assay; details: OVCAR-5, 48 h, read-out: GI; summary of the method: as §3
OVCAR-3 = experiment: Cytotoxicity against human OVCAR3 cells at 10^-4 M after 48 hrs by SRB assay; details: OVCAR-3, 48 h, read-out: GI; summary of the method: as §2
SK-MEL-5 = experiment: Cytotoxicity against human SK-MEL-5 cells at 10^-4 M after 48 hrs by SRB assay; details: SK-MEL-5, 48 h, read-out: GI; summary of the method: as §3
SK-MEL-28 = experiment: Cytotoxicity against human SK-MEL-28 cells at 10^-4 M after 48 hrs by SRB assay; details: SK-MEL-28, 48 h, read-out: GI; summary of the method: as §3
M14 = experiment: Cytotoxicity against human M14 cells at 10^-4 M after 48 hrs by SRB assay; details: M14, 48 h, read-out: GI; summary of the method: as §2
MCF7 [6] = experiment: Cytotoxicity against human MCF7 cells assessed as cell growth at 10^-4 M after 48 hrs by alamar blue assay relative to untreated control; details: MCF7, 48 h, read-out: Activity
Summary of the method: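 Three-cell-line prescreen. Each line was inoculated and preincubated on a microtiter plate, then the agent was added at a single concentration (10^-4 or 10^-5 M) and incubated 48 h. Endpoint was measured with alamar blue, and growth is reported as a percentage of untreated control cells.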

HCC 2998 = experiment: Cytotoxicity against human HCC2998 cells at 10^-4 M after 48 hrs by SRB assay; details: HCC 2998, 48 h, read-out: GI; summary of the method: as §1

SMILES	inhibition of growth at 100 µM (LOX IMVI)	inhibition of growth at 100 µM (SNB-19)	inhibition of growth at 100 µM (SF-539)	inhibition of growth at 100 µM (SF-295)	inhibition of growth at 100 µM (HCT-15)	inhibition of growth at 100 µM (HT-29)	inhibition of growth at 100 µM (COLO 205)	inhibition of growth at 100 µM (NCI-H23)	inhibition of growth at 100 µM (HOP-92 [2])	inhibition of growth at 100 µM [3]	growth at 100 µM (SF-268)	inhibition of growth at 100 µM (T47D)	inhibition of growth at 100 µM (BT-549)	inhibition of growth at 100 µM (MDA-MB-435)	inhibition of growth at 100 µM (MDA-MB-231)	inhibition of growth at 100 µM (MCF7 [4])	inhibition of growth at 100 µM (DU-145)	inhibition of growth at 100 µM (PC-3)	inhibition of growth at 100 µM (SN12C)	inhibition of growth at 100 µM [5]	other results
C#CCN(Cc1nc2cc(C(F)(F)F)ccc2nc1-c1ccccc1)c1ccc(C)cc1	178%	163%	77%	150%	181%	200%	177%	196%	93%	56%	89%	172%	104%	149%	163%	84%	40%	58%	135%	200%	inhibition of growth at 1 µM (HOP-92 [1]): < 40%; inhibition of growth at 100 µM (Malme-3M): 160%; inhibition of growth at 100 µM (KM12): 161%; inhibition of growth at 100 µM (NCI-H226): 145%; inhibition of growth at 100 µM (HOP-62): 199%; inhibition of growth at 100 µM (CCRF-CEM): < 40%; inhibition of growth at 100 µM (CAKI-1): 147%; inhibition of growth at 100 µM (OVCAR-3): 164%; inhibition of growth at 100 µM (SK-MEL-5): 158%; inhibition of growth at 100 µM (SK-MEL-28): 200%; inhibition of growth at 100 µM (M14): 186%; growth at 100 µM (MCF7 [6]): 58%
C#CCN(Cc1nc2cc(C(F)(F)F)ccc2nc1-c1ccccc1)c1ccc(F)cc1	101%	84%	96%	68%	97%	80%	126%	31%	106%	120%	90%	90%	77%	87%	129%	89%	82%	92%	102%	56%	inhibition of growth at 100 µM (Malme-3M): 129%; inhibition of growth at 100 µM (KM12): 124%; inhibition of growth at 100 µM (NCI-H226): 71%; inhibition of growth at 100 µM (CCRF-CEM): 94%; inhibition of growth at 100 µM (CAKI-1): 110%; inhibition of growth at 100 µM (OVCAR-3): 94%; inhibition of growth at 100 µM (SK-MEL-5): 180%; inhibition of growth at 100 µM (SK-MEL-28): 71%; inhibition of growth at 100 µM (M14): 71%; growth at 100 µM (MCF7 [6]): 41%
C#CCN(Cc1nc2cc(C(F)(F)F)ccc2nc1-c1ccccc1)c1ccc(F)c(F)c1	77%	52%	96%	74%	82%	70%	75%	52%	63%	123%	95%	61%	67%	81%	90%	94%	78%	78%	75%	< 40%	inhibition of growth at 100 µM (HCC 2998): 102%; inhibition of growth at 100 µM (NCI-H226): 51%; inhibition of growth at 100 µM (HOP-62): < 40%; inhibition of growth at 100 µM (CCRF-CEM): 98%; inhibition of growth at 100 µM (OVCAR-3): 116%; inhibition of growth at 100 µM (SK-MEL-5): 144%; inhibition of growth at 100 µM (SK-MEL-28): < 40%; inhibition of growth at 100 µM (M14): 41%; growth at 100 µM (MCF7 [6]): 40%
CCN(Cc1nc2cc(C(F)(F)F)ccc2nc1-c1ccccc1)c1ccc(OC)c(OC)c1	200%	148%	176%	181%	171%	97%	92%	158%	184%	112%	0%	120%	167%	183%	174%	86%	173%	185%	189%	152%	inhibition of growth at 1 µM (HOP-92 [1]): < 40%; inhibition of growth at 100 µM (KM12): 153%; inhibition of growth at 100 µM (HCC 2998): 174%; inhibition of growth at 100 µM (NCI-H226): 179%; inhibition of growth at 100 µM (HOP-62): 195%; inhibition of growth at 100 µM (CCRF-CEM): 146%; inhibition of growth at 100 µM (CAKI-1): 117%; inhibition of growth at 100 µM (OVCAR-3): 194%; inhibition of growth at 100 µM (SK-MEL-5): 191%; inhibition of growth at 100 µM (SK-MEL-28): 112%; inhibition of growth at 100 µM (M14): 194%; growth at 100 µM (MCF7 [6]): 1%
C#CCN(Cc1nc2cc(C(F)(F)F)ccc2nc1-c1ccccc1)c1ccc(OC(F)(F)F)cc1	102%	< 40%	161%	49%	47%	77%	73%	60%	109%	89%	21%	70%	86%	86%	81%	79%	75%	77%	83%	< 40%	inhibition of growth at 100 µM (Malme-3M): < 40%; inhibition of growth at 100 µM (KM12): 112%; inhibition of growth at 100 µM (HCC 2998): 104%; inhibition of growth at 100 µM (HOP-62): 48%; inhibition of growth at 100 µM (CAKI-1): 69%; inhibition of growth at 100 µM (OVCAR-3): 88%; inhibition of growth at 100 µM (SK-MEL-5): 86%; inhibition of growth at 100 µM (SK-MEL-28): < 40%; inhibition of growth at 100 µM (M14): 76%; growth at 100 µM (MCF7 [6]): 17%
